From ChEMBL document CHEMBL1146271, “The discovery of a potent orally efficacious indole androgen receptor antagonist through in vivo screening” (2007)
Active and inactive are the calls of the source. The rule behind the calls is not given here.

Assays:
Rattus norvegicus [1] = organism: Rattus norvegicus; assay: Reduction of testosterone-induced prostate weight increase in Sprague-Dawley rat by modified Hersherberger assay relative to control; type: functional; design: concentration or dose not given beside the values
Method in brief: (§1)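 Rats castrated at three weeks old, then dosed orally by gavage once daily for five days in 30% (w/v) hydroxypropyl-β-cyclodextrin, together with testosterone propionate 0.1 mg/day (about 1.3 mg/kg) s.c. in sesame oil. At necropsy, ventral prostate wet weight was measured. Values are body-weight-adjusted means of three or four animals.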

Rattus norvegicus [2] = organism: Rattus norvegicus; assay: Inhibition of testosterone-induced prostate weight increase in Sprague-Dawley rat by modified Hersherberger assay; type: functional, Prostate gland; method in brief: as §1

Row | Compound | Activity (Rattus norvegicus [1]; Prostate gland) | Activity (Rattus norvegicus [1]) | ID50 (Rattus norvegicus [2])
1 | CC(O)c1cc2cc([N+](=O)[O-])c(C(F)(F)F)cc2[nH]1 (stereo not given) | inactive |  | 
2 | CC(O)(c1cc2cc(C#N)c(C(F)(F)F)cc2[nH]1)C(F)(F)F (single isomer, unassigned; (-)) |  | 80% | 0.13 mg/day
3 | CC(O)(c1cc2cc(C#N)c(C(F)(F)F)cc2[nH]1)C(F)(F)F (single isomer, unassigned; (+)) |  | 76% | 0.43 mg/day
4 | CC(O)(CS(=O)(=O)c1ccc(F)cc1)C(=O)Nc1ccc(C#N)c(C(F)(F)F)c1 (stereo not given) [BICALUTAMIDE] |  | 75% | 0.29 mg/day
5 | CCC(C)(O)c1cc2cc([N+](=O)[O-])c(C(F)(F)F)cc2[nH]1 (stereo not given) |  | 63% | 
6 | CC(C)(O)c1[nH]c2cc(C(F)(F)F)c(C#N)cc2c1I |  | 81% | 1.1 mg/day
7 | CC(C)(O)c1cc2cc([N+](=O)[O-])c(C(F)(F)F)cc2[nH]1 |  | 32% | 
8 | CC(O)(c1cc2cc([N+](=O)[O-])c(C(F)(F)F)cc2[nH]1)C(F)(F)F (stereo not given) |  | 78% | 
9 | Cn1c(C(C)(O)C(F)(F)F)cc2cc(C#N)c(C(F)(F)F)cc21 (stereo not given) |  | 90% | 
10 | CC(O)(c1[nH]c2cc(C(F)(F)F)c(C#N)cc2c1Cl)C(F)(F)F (stereo not given) |  | 66% | 
11 | CC(C)(O)c1[nH]c2cc(C(F)(F)F)c([N+](=O)[O-])cc2c1C#N |  | 56% | 
12 | CC(C)(O)c1[nH]c2cc(C(F)(F)F)c(C#N)cc2c1Br |  |  | 0.8 mg/day
13 | CC(O)(c1[nH]c2cc(C(F)(F)F)c(C#N)cc2c1I)C(F)(F)F (stereo not given) |  | 79% | 
14 | CC(O)(c1cc2cc(C#N)c(C(F)(F)F)cc2[nH]1)C(F)(F)F (stereo in doubt; 6i) |  | 82% | 
15 | CC(C)(O)c1[nH]c2cc(C(F)(F)F)c([N+](=O)[O-])cc2c1Cl |  | 81% | 
16 | CC(C)(O)c1[nH]c2cc(C(F)(F)F)c([N+](=O)[O-])cc2c1Br |  | 71% | 
17 | Cc1c(C(C)(C)O)[nH]c2cc(C(F)(F)F)c([N+](=O)[O-])cc12 |  | 37% | 
18 | CC(O)(CO)c1cc2cc([N+](=O)[O-])c(C(F)(F)F)cc2[nH]1 (stereo not given) |  | 58% | 
19 | C=Cc1c(C(C)(C)O)[nH]c2cc(C(F)(F)F)c([N+](=O)[O-])cc12 | inactive |  | 
20 | CC(O)(c1cc2cc(C#N)ccc2[nH]1)C(F)(F)F (stereo not given) |  | 55% | 
21 | CC(C)(O)c1[nH]c2cc(C(F)(F)F)c(C#N)cc2c1Cl |  |  | >3 mg/day
22 | CC(O)(c1cc2cc(Cl)c(C(F)(F)F)cc2[nH]1)C(F)(F)F (stereo not given) |  | 30% | 
23 | CC(O)(CCl)c1cc2cc([N+](=O)[O-])c(C(F)(F)F)cc2[nH]1 (stereo not given) |  | 38% | 
24 | CSCC(C)(O)c1cc2cc([N+](=O)[O-])c(C(F)(F)F)cc2[nH]1 (stereo not given) |  | 66% | 
25 | Cc1c(C(C)(C)O)[nH]c2cc(C(F)(F)F)c(C#N)cc12 |  | 55% | 
26 | CC(C)(O)c1[nH]c2cc(C(F)(F)F)c([N+](=O)[O-])cc2c1I |  | 59% | 
